Calls of active or inactive are those of the source. No cut-off for these calls is given here.
Columns and labels:
[1] = Cytotoxicity against human MSC assessed as cell viability at 10 uM treated for 6 days measured on day 7 by alamar blue assay (reference value: 96 to 101%); conditions: MSC cells, read-out: Activity
[2] = Cytotoxicity against human MSC assessed as cell viability at 1 uM measured on day 1 by alamar blue assay (reference value: 97 to 101%); conditions: MSC cells, read-out: Activity
[3] = Cytotoxicity against human MSC assessed as cell viability at 10 uM treated for 3 days measured on day 4 by alamar blue assay (reference value: 97 to 100%); conditions: MSC cells, read-out: Activity
[4] = Cytotoxicity against human MSC assessed as cell viability at 5 uM treated for 3 days measured on day 4 by alamar blue assay (reference value: 97 to 100%); conditions: MSC cells, read-out: Activity
[5] = Cytotoxicity against human MSC assessed as cell viability at 1 uM treated for 6 days measured on day 7 by alamar blue assay (reference value: 96 to 101%); conditions: MSC cells, read-out: Activity
[6] = Cytotoxicity against human MSC assessed as cell viability at 10 uM measured on day 1 by alamar blue assay (reference value: 97 to 101%); conditions: MSC cells, read-out: Activity
[7] = Cytotoxicity against human MSC assessed as cell viability at 5 uM treated for 6 days measured on day 7 by alamar blue assay (reference value: 96 to 101%); conditions: MSC cells, read-out: Activity
[8] = Cytotoxicity against human MSC assessed as cell viability at 1 uM treated for 3 days measured on day 4 by alamar blue assay (reference value: 97 to 100%); conditions: MSC cells, read-out: Activity
MSC [9] = experiment: (§1) Induction of osteogenic differentiation in human MSC assessed as increase in ALP activity at 10 uM using p-NPP as substrate after 9 days by colorimetric method relative to control; format: functional
Method in brief: (§2)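 ALP read on day 9 in passage-3 bone-marrow hMSCs cultured at high density in Os.D medium. Compound (1, 5 or 10 μM, 0.1% v/v DMSO final) was re-applied on days 0, 3 and 6. Colorimetric p-nitrophenyl phosphate method, normalised to time and cell number (pNP/min/20,000 cells). Expressed as % of untreated control; three independent triplicate experiments; one-way ANOVA versus vehicle.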

MSC [10] = experiment: Induction of osteogenic differentiation in human MSC assessed as increase in ALP activity at 1 uM using p-NPP as substrate after 9 days by colorimetric method relative to control; format: functional; method in brief: as §2
MSC [11] = experiment: (§3) Induction of osteogenic differentiation in human MSC assessed as increase in ALP activity at 5 uM using p-NPP as substrate after 9 days by colorimetric method relative to control; format: functional; method in brief: as §2
[12] = Cytotoxicity against human MSC assessed as cell viability at 5 uM measured on day 1 by alamar blue assay (reference value: 97 to 101%); conditions: MSC cells, read-out: Activity
[13] = Cytotoxicity against human MSC assessed as decrease in cell number at 1 to 10 uM after 9 days by methylene blue staining based microscopy relative to control; conditions: 216 h
Method in brief: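 Passage-3 bone-marrow hMSCs, high density in Os.D medium, dosed with 1, 5 or 10 μM compound (0.1% v/v DMSO final) on days 0, 3 and 6 with medium changes. Cell number measured on day 9 by methylene blue proliferation assay. Expressed as % of untreated control; three independent triplicate experiments, mean ± SEM, one-way ANOVA versus vehicle.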

[14] = as §1; format: functional; method in brief: as §2
[15] = as §3; format: functional; method in brief: as §2
[16] = Decrease in ALP activity in human MSC using p-NPP as substrate at 10 uM after 9 days by colorimetric method relative to control; format: functional
Method in brief: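 Passage-3 bone-marrow hMSCs from healthy donors, cultured at high density in osteogenic (Os.D) medium; compound given at days 0, 3 and 6 with media change every 3 days, final 0.1% (v/v) DMSO; vehicle, 50 nM calcitriol and untreated controls. Day-9 ALP by para-nitrophenyl phosphate colorimetry, normalised to time and cell number (methylene blue); % of untreated control, 3 independent triplicate experiments ± SEM.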

MSC [17] = experiment: Induction of osteogenic differentiation in human MSC assessed as increase in ALP activity using p-NPP as substrate after 9 days by colorimetric method; format: functional; method in brief: as §2
[18] = Decrease in ALP activity in human MSC using p-NPP as substrate at 5 uM after 9 days by colorimetric method relative to control; format: functional; parameters: Activity: scale not given: the % may be the effect or the level left; method in brief: as §2

Row | SMILES | viability at 144 h, 10 µM [1] | viability at 1 day, 1 µM [2] | viability at 72 h, 10 µM [3] | viability at 72 h, 5 µM [4] | viability at 144 h, 1 µM [5] | viability at 1 day, 10 µM [6] | viability at 144 h, 5 µM [7] | viability at 72 h, 1 µM [8] | Activity (MSC [9]) | Activity (MSC [10]) | Activity (MSC [11]) | viability at 1 day, 5 µM [12] | Activity [13] | fold change (FC) [14] | fold change (FC) [15] | fold change (FC) [16] | Activity (MSC [17]) | Activity [18] | Activity [14] | fold change (FC) [13]
1 | O=C1c2c(O)cc(O)cc2O[C@H](c2ccc(O)c(O)c2)[C@H]1O [(+)-TAXIFOLIN] | 101% | 103% | 92% | 92% | 98% | 102% | 98% | 92% | inactive | inactive | inactive | 101% | – | – | – | – | – | – | – | –
2 | O=c1cc(-c2ccccc2)oc2ccccc12 [FLAVONE] | 98% | 102% | 92% | 93% | 100% | 106% | 102% | 93% | inactive | inactive | inactive | 103% | Toxic | – | – | – | – | – | – | –
3 | O=c1c(O)c(-c2ccc(O)c(O)c2)oc2cc(O)cc(O)c12 [QUERCETIN] | 101% | 101% | 101% | 100% | 103% | 89% | 104% | 98% | – | inactive | – | 100% | Toxic | 1.32 | 1.52 | – | – | – | – | –
4 | O=c1cc(-c2ccc(O)c(O)c2)oc2cc(O)cc(O)c12 [LUTEOLIN] | 96% | 100% | 94% | 96% | 97% | 93% | 94% | 99% | – | inactive | – | 96% | Toxic | – | – | 0.59 | – | – | – | –
5 | O=C1C[C@@H](c2ccc(O)cc2)Oc2cc(O)cc(O)c21 [NARINGENIN] | 103% | 104% | 106% | 104% | 100% | 105% | 102% | 101% | – | inactive | inactive | 105% | – | 1.53 | – | – | – | – | – | –
6 | COc1cc([C@@H]2CC(=O)c3c(O)cc(O)cc3O2)ccc1O | – | – | – | – | – | – | – | – | inactive | inactive | inactive | – | – | – | – | – | – | – | – | –
7 | O=c1c(O)c(-c2ccccc2)oc2cc(O)cc(O)c12 [GALANGIN] | 97% | 105% | 91% | 91% | 99% | 104% | 97% | 94% | – | inactive | – | 105% | – | 1.32 | 1.52 | – | Dose-dependent effect | – | – | –
8 | COc1cc(-c2oc3cc(O)cc(O)c3c(=O)c2O)ccc1O [ISORHAMNETIN] | 97% | 105% | 91% | 92% | 98% | 108% | 100% | 93% | – | inactive | – | 107% | Toxic | 1.32 | 1.52 | – | – | – | – | –
9 | O=C(CCc1ccc(O)cc1)c1c(O)cc(O)cc1O [PHLORETIN] | 100% | 106% | 95% | 93% | 97% | 106% | 98% | 93% | inactive | inactive | inactive | 105% | – | – | – | – | – | – | – | –
10 | O=C1C[C@@H](c2ccc(O)c(O)c2)Oc2cc(O)cc(O)c21 [ERIODICTYOL] | 101% | 102% | 102% | 102% | 101% | 99% | 102% | 103% | – | inactive | inactive | 98% | – | – | – | – | – | 98% | 111% | –
11 | O=c1cc(-c2ccc(O)cc2)oc2cc(O)cc(O)c12 [APIGENIN] | 94% | 98% | 98% | 99% | 96% | 98% | 97% | 101% | inactive | inactive | inactive | 102% | Toxic | – | – | – | – | – | – | –
12 | COc1ccc(-c2oc3cc(O)cc(O)c3c(=O)c2O)cc1O [TAMARIXETIN] | 93% | 105% | 93% | 97% | 94% | 102% | 96% | 97% | – | inactive | – | 102% | Toxic | 1.32 | 1.52 | – | Dose-dependent effect | – | – | –
13 | COc1ccc(-c2cc(=O)c3c(O)cc(O)cc3o2)cc1O | – | – | – | – | – | – | – | – | inactive | inactive | inactive | – | – | – | – | – | – | – | – | –
14 | Oc1cc(O)c2c(c1)O[C@H](c1ccc(O)c(O)c1)[C@H](O)C2 [(-)-EPICATECHIN] | 98% | 92% | 94% | 95% | 96% | 84% | 98% | 98% | inactive | inactive | inactive | 90% | – | – | – | – | – | – | – | 0.43
15 | Oc1ccc(/C=C/c2cc(O)cc(O)c2)cc1 [RESVERATROL] | 97% | 99% | 100% | 100% | 96% | 98% | 97% | 100% | inactive | inactive | inactive | 101% | Toxic | – | – | – | – | – | – | –
16 | O=c1c(O)c(-c2ccc(O)c(O)c2)oc2cc(O)ccc12 [FISETIN] | 96% | 98% | 95% | 97% | 98% | 86% | 97% | 96% | – | inactive | – | 98% | Toxic | 1.32 | 1.52 | – | – | – | – | –
17 | Oc1cc(O)c2c(c1)O[C@H](c1ccc(O)c(O)c1)[C@@H](O)C2 [CIANIDANOL] | 98% | 105% | 93% | 92% | 97% | 104% | 98% | 94% | inactive | inactive | inactive | 104% | – | – | – | – | – | – | – | –

Reference: ChEMBL document CHEMBL3739259, “Defining Key Structural Determinants for the Pro-osteogenic Activity of Flavonoids” (J Nat Prod, 2015)
